Molecules are shown by their SMILES. The source made the active and inactive calls. The calls are words filed in the database; no cut-off is given here.

Series [1] is described as follows: Induction of NO release in phosphate buffered saline of pH 7.4 after 1 hr by Griess assay in presence of 0.5 mM L-cysteine. Type of series: physicochemical. The conditions noted are these: buffer, pH 7.4, 1 h.
The nature of series [2]: Induction of glucose-stimulated insulin release from rat INS-1E cells at 200 uM after 1 hr by coated charcoal immunoassay in presence of 2 mM glucose relative to control. Type of series: functional. The method, boiled down:
(§1)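 INS-1E cells at passages 54–65 were kept in RPMI 1640 with 10% heat-inactivated FCS, pyruvate, 2-mercaptoethanol, glutamine and HEPES, and were seeded at 4 x 10^4 cells/cm2. After 48 h they were preincubated 1 h at 37 °C in KRBH with 0.5% BSA and 1 or 2 mM glucose. They were then exposed 1 h at 37 °C to glucose ± compound (100 or 200 µM). Secreted insulin was measured by RIA against a rat insulin standard. Data are mean ± SEM.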

A short description of series [3]: Antiaggregatory activity in human platelet-rich plasma assessed as inhibition of collagen-induced aggregation pretreated 10 mins before addition of stimulus measured after 10 mins in presence of 50 uM ODQ. The class given is functional.
Series [4] relates to INS-1E. In words: Induction of glucose-stimulated insulin release from rat INS-1E cells at 200 uM after 1 hr by coated charcoal immunoassay in presence of up to 4 mM glucose. The class given is functional, cell-based. The method, boiled down:
as §1

The subject of series [5] is Aorta. In words: Vasodilatory activity in Wistar rat thoracic aorta assessed as relaxation of L-phenylephrine-induced contraction after 120 mins. The conditions noted are these: for EC50: 2 h. Type of series: functional, tissue-based.
Series [6] is described as follows: Induction of nitrite production in rat INS-1E cells assessed per well at 200 uM after 2 hrs by Griess method in presence of 2 mM glucose. Type of series: functional.
Series [7] is described as follows: Induction of glucose-stimulated insulin release from rat INS-1E cells at 100 uM after 1 hr by coated charcoal immunoassay in presence of 2 mM glucose relative to control. The class given is functional. The essentials:
as §1

Series [8] relates to Aorta. In words: Vasodilatory activity in Wistar rat thoracic aorta assessed as relaxation of L-phenylephrine-induced contraction after 120 mins in presence of 1 uM sGC inhibitor ODQ. Type of series: functional, tissue-based. The conditions noted are these: for EC50: 2 h.
Series [9] in a line: Induction of NO release in phosphate buffered saline of pH 7.4 after 1 hr by Griess assay in presence of 5 mM L-cysteine. The class given is physicochemical. The conditions noted are these: buffer, pH 7.4, 1 h.
Series [10] in a line: Antiaggregatory activity in human platelet-rich plasma assessed as inhibition of collagen-induced aggregation at 300 uM pretreated 10 mins before addition of stimulus measured after 10 mins. The class given is functional. The method, boiled down: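 Collagen-triggered aggregation in human platelet-rich plasma, by a method described in earlier work. Inhibition is taken relative to control samples. IC50 is obtained by nonlinear regression where it can be calculated. Otherwise percent inhibition is reported at the top concentration tried, 300 µM.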

A short description of series [11]: Induction of glucose-stimulated insulin release from rat INS-1E cells at 200 uM after 1 hr by coated charcoal immunoassay in presence of 5.6 mM glucose. The class given is functional. The essentials:
as §1

A short description of series [12]: Induction of glucose-stimulated insulin release from rat INS-1E cells at 200 uM after 1 hr by coated charcoal immunoassay in presence of 11 mM glucose. Type of series: functional. The method, boiled down:
as §1

Series [13] is described as follows: (§2) Induction of glucose-stimulated insulin release from rat INS-1E cells at 200 uM after 1 hr by coated charcoal immunoassay in presence of 2 mM glucose. The class given is functional. The method, boiled down:
as §1

Series [14] has as its system INS-1E. The series is described as §2. The class given is functional. The method, boiled down:
as §1

A further series relates to liver (rat). In words: Induction of nitric oxide release from Wistar rat liver homogenate at 200 uM after 45 mins by Griess method.

In the case of `CCCCNC(=O)NS(=O)(=O)c1ccc(Oc2no[n+]([O-])c2S(=O)(=O)c2ccccc2)cc1`, the Activity in series [1] is 32.1%; in [2] it was 4.33%; in the series on Aorta [5] it was “Dose-dependent effect”; in [6], 22.68 nmol; in series [7], 3.06%. Besides, the half-maximal inhibitory concentration (IC50) in [3] is 34 µM. For the same molecule, the result in the series on INS-1E [4] was Active. Further, the EC50 was 0.0024 µM in the series on Aorta [5] and 0.22 µM in the series on Aorta [8].

For the molecule `CCCCNC(=O)NS(=O)(=O)c1ccc(OCc2no[n+]([O-])c2-c2ccccc2)cc1`, the Activity in series [2] was 2.41%; in series [9], less than 1%; in the series with Aorta [5], “Dose-dependent effect”; in series [6], 7.03 nmol; in series [7], 1.83%. In the series on INS-1E [4], the result was Active. The results for the EC50 in the series on Aorta [5] and in the series with Aorta [8] were 2.4 µM and greater than 100 µM, respectively. The inhibition at 300 µM in series [10] was found to be 13%.

With `CCCCNC(=O)NS(=O)(=O)c1ccc(C)cc1` [TOLBUTAMIDE], the Activity in [2] was 2.97%; in series [11], 4.98%; in the series with Aorta [5] it was “Dose-dependent effect”; in [12] it was 5.45%; in [6], 3.2 nmol; in [13] it was 2.76%. For the same molecule, the Activity in [7] was found to be 2.22%. Also, the result in the series with INS-1E [4] was Active. Moreover, the inhibition at 300 µM in series [10] is 6.4%. The outcome in the series with Aorta [8] was inactive.

Consider `O=[N+]([O-])OCCCOc1ccccc1`, for which the outcome in the series with INS-1E [14] was inactive.

For the molecule `CCCCNC(=O)NS(=O)(=O)c1ccc(OCc2no[n+]([O-])c2C#N)cc1`, the values for the Activity (in [1]; with Aorta [5]; in [6]) were 27.7%, “Dose-dependent effect” and 10.33 nmol, respectively. In series [3], the IC50 is 209 µM. Also, in the series on INS-1E [4], the result was Active. Also, the EC50 in the series with Aorta [8] was 0.9 µM.

On to `CCCCNC(=O)NS(=O)(=O)c1ccc(OCC(CO[N+](=O)[O-])O[N+](=O)[O-])cc1` (stereo not drawn), for which the outcome in the series with liver (rat) and in the series with INS-1E [4] was Active. Also, the Activity was 4.3% in [9]; 4.85% in [11]; “Dose-dependent effect” in the series on Aorta [5]; 5.65 nmol in series [6]; 2.6% in [13]. Moreover, the EC50 stood at 0.9 µM with Aorta [5] and 61 µM with Aorta [8]. In series [10], the inhibition at 300 µM was 5.6%.

Take `O=[N+]([O-])OCC(COc1ccccc1)O[N+](=O)[O-]` (stereo not drawn): the result in the series on INS-1E [14] was inactive.

`O=S(=O)(c1ccccc1)c1c(Oc2ccccc2)no[n+]1[O-]`: the outcome with INS-1E [14] was inactive.

On to `NC(=O)c1c(COc2ccccc2)no[n+]1[O-]`, for which the outcome in the series with INS-1E [14] was inactive.

Turning to `CCCCNC(=O)NS(=O)(=O)c1ccc(OCc2no[n+]([O-])c2C(N)=O)cc1`, the Activity was 1.94% in series [2]; 9.1% in series [9]; 4.19% in series [11]; “Dose-dependent effect” in the series on Aorta [5]; 4.92% in series [12]; 3.47 nmol in series [6]. Also, the Activity is recorded as 2.12% in [13] and 1.46% in [7]. For the same molecule, the EC50 in the series on Aorta [5] is 0.74 µM; with Aorta [8] it was 57 µM. For the same molecule, in series [10], the inhibition at 300 µM was 5.2%.

Take `N#Cc1c(COc2ccccc2)no[n+]1[O-]`: the result with INS-1E [14] was inactive.

For the molecule `CCCCNC(=O)NS(=O)(=O)c1ccc(OCCCO[N+](=O)[O-])cc1`, the Activity in series [2] is 2.38%; in [9] it was less than 1%; in series [11], 4.62%; with Aorta [5] it was “Dose-dependent effect”; in series [12], 5.79%; in series [6], 3.88 nmol. In addition, the Activity in series [13] worked out at 2.18%; in series [7] it was 1.86%. In addition, in the series on liver (rat), the outcome was Active. The EC50 in the series on Aorta [5] is 1.6 µM; in the series on Aorta [8], greater than 100 µM. The inhibition at 300 µM in [10] came out at 1.1%.

As to `[O-][n+]1onc(COc2ccccc2)c1-c1ccccc1`, in the series with INS-1E [14], the result was inactive.

The values above are taken from ChEMBL document CHEMBL2169768, “Synthesis and preliminary biological profile of new NO-donor tolbutamide analogues” (Bioorg Med Chem Lett, 2012).
